Experiment [1] in a line: S. cerevisiae growth inhibition in permissive medium (OD615), pilot counter-assay for S. cerevisiae lifespan shortening project, permissive growth control (AID 705;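 active = growth inhibition above 25% in both replicates, a cutoff set 3 SD above the mean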). As to conditions: OD615, 24 h, at 10 µM, active compounds read high. A digest of the protocol:
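System: Engineered DeaD yeast | Buffer or medium: SC raffinose/galactose permissive medium | Doses: 10 µM single dose, 0.25% DMSO | Times: 24 h exposure, 30 °C | Measured by: OD615 turbidity read | Read-out: Yeast growth inhibition indicated by reduced 24 h OD615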

Experiment [2] in a line: S. cerevisiae growth inhibition in restrictive medium, OD615, pilot screen, restrictive growth control, yeast lifespan reduction project (AID 706;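 active = growth inhibition above a set limit, 3 SD over mean compound inhibition, in both replicates, cut at about 43% in these data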;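 also: modified DeaD lifespan yeast strain shifted to restrictive glucose medium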). As to conditions: OD615, 48 h, at 10 µM, active compounds read high. In outline:
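Assay system: engineered S. cerevisiae DeaD strain; Buffer or medium: CSMM-D glucose medium; Dosing: 10 µM compound, 0.25% DMSO; Times: cell pre-growth 4 h, compound exposure 48 h, 30 °C; Detection: absorbance (optical density) measured at 615 nm.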

A short description of experiment [3]: doxorubicin toxicity protection in MRP-1 cells – H69AR cells, CellTiter-Glo, duplicate, MRP-1 activator project, pilot screen (AID 807;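 active = viability increase at or above a cutoff of the median across tested compounds plus 3 SD, cut at about 8.5% in these data, passing the limit was not always enough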;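 also: compound pretreatment 18-22 h then 72 h combined with doxorubicin; 0% = doxorubicin alone and 100% = vehicle without doxorubicin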). As to conditions: H69AR viability with doxorubicin, CellTiter-Glo luminescence; at 10 µM; active compounds read high.
Experiment [4] can be described thus: viability of HCT116 without oncogenic beta-catenin – human colon tumor cells, pilot screen (AID 823;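 active = cell viability at or below a set limit in both duplicate runs, the limit being the all-compound median minus 4 SD, cut at about 23% in these data, passing the limit was not always enough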;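 also: 0% = wells killed by 20 µM Hyamine and 100% = untreated DMSO cell wells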). As to conditions: HCT116 beta-catenin knockout viability, CellTiter-Glo, 60 h; at 10 µM; active compounds read low. A general note: Cellular ATP, detected with luciferase, serves as a proxy for viable cell number.
A short description of experiment [5]: viability of PTEN-null HCT116 cells – cell-based, HCT116 clonal line, CellTiter-Glo, pilot screen (AID 824;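 active = viability at or below 27.92% in each of two runs, the all-compound median minus 4 SD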;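 also: 0% = 20 µM Hyamine control and 100% = vehicle cell control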). As to conditions: HCT116 PTEN-deleted viability, 60 h, at 10 µM, active compounds read low.
Experiment [6] can be described thus: RAM pathway blockade in budding yeast – dse1pr::URA3 reporter, 5-FOA selection, pilot screen (AID 869).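 Also: 0% = DMSO wells with no growth and 100% = 10 µM 1-NA-PP1 with full growth; RAM network block rescues cells from 5-FOA so hits raise OD615 growth.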 As to conditions: S. cerevisiae dse1pr::URA3 5-FOA growth, OD615, 2 d; at 10 µM; active compounds read high; strain carries analog-sensitive mutant Cbk1 kinase.
A short description of experiment [7]: RAM signaling pathway blockade in yeast – S. cerevisiae, Pdr1DBD-CYC8 efflux-inhibited sensitized strain, primary screen (AID 1298;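 active = RAM network inhibition above 8.4% in each of two replicates, 3 SD over the compound average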;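 also: 0% = DMSO untreated cells without growth and 100% = 10 µM 1-NA-PP1 full growth; higher means more yeast growth rescued from 5-FOA killing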). As to conditions: S. cerevisiae cbk1-as DSE1-URA3 strain, 5-FOA growth OD615, 2 d; at 50 µM; active compounds read high.

Molecules are shown by their SMILES. Unmarked numbers belong to inactive results. Results filed as inconclusive are left out. The source made the active and inactive calls.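 The calls were made as follows, unless noted: active = inhibition over a set limit, the all-compound mean plus 3 SD, in both replicate runs; inconclusive = over that limit in just one replicate run; inactive = at or under that limit in both runs.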

One may read the viability as a read-out of living cells in per cent, often relative to untreated cells. Broadly, the inhibition is the share of the control response that was lost under treatment. Consider `COc1cc2c(C(=O)NCc3ccccn3)cn(C)c(=O)c2cc1OC`, for which the growth inhibition is -8.38% in experiment [1] and -2.63% in experiment [2]. Moreover, the viability increase in experiment [3] was -1.1%. Besides, the results for the viability in experiment [4] and in experiment [5] were 102% and 95.3%, respectively. Besides, in experiment [6], the inhibition was 1.86%. For the same compound, the RAM network inhibition in experiment [7] is 1.07%.
Take `CCCCN1C(=O)C(O)(CC(=O)c2ccccc2OC)c2ccccc21` (stereo unspecified): the growth inhibition in experiment [1] is -13.7%; in experiment [2], -5.6%. The viability increase in experiment [3] was -3.31%. The viability was 79.6% in experiment [4] and 89.5% in experiment [5]. Also, the inhibition in experiment [6] was 1.89%. In experiment [7], the RAM network inhibition was 2.02%.
With `O=S(=O)(NCCc1csc(-c2cccnc2)n1)c1ccc(Cl)s1`, the growth inhibition in experiment [1] is -15.7%; in experiment [2] it was 13.1%. Also, the viability increase in experiment [3] was 0.96%. For the same compound, the viability in experiment [4] was 87.6%; in experiment [5] it was 85.5%. Moreover, the inhibition in experiment [6] is 1.76%. Further, the RAM network inhibition in experiment [7] was 3.12%.
For `O=C1CC(c2ccc(S(=O)(=O)NCc3ccncc3)cc2)CN1` (stereo unspecified), the growth inhibition is -10.3% in experiment [1] and -7.88% in experiment [2]. Besides, in experiment [3], the viability increase is -0.07%. For the same compound, the viability in experiment [4] was 99.7%; in experiment [5] it was 97.2%. Moreover, the inhibition in experiment [6] is 1.73%. Also, the RAM network inhibition in experiment [7] was 1.15%.
As for `O=C(OCCOCCN=C1NS(=O)(=O)c2ccccc21)C1CC(=O)N(c2ccccc2)C1` (stereo unspecified), the growth inhibition was 4.05% in experiment [1] and 5.13% in experiment [2]. The viability increase in experiment [3] is -1.16%. Besides, the results for the viability in experiment [4] and in experiment [5] were 100% and 87.3%, respectively. In addition, the inhibition in experiment [6] is 2.11%. Also, the RAM network inhibition in experiment [7] is 1.23%.
For the compound `Cc1cc(C)n(-c2nnc(C)n2/N=C/c2cc(Br)ccc2OCc2ccccc2)n1`, the growth inhibition was -10.3% in experiment [1] and 13.9% in experiment [2]. In addition, the viability increase in experiment [3] was -7.71%. The viability is 12.4% (active) in experiment [4] and 8.96% (active) in experiment [5]. Moreover, the inhibition in experiment [6] was 0.37%. The RAM network inhibition in experiment [7] is -1.07%.
Take `Cc1cc(N)n2ncc(-c3cccc(Br)c3)c2n1`: the growth inhibition was 2.1% in experiment [1] and -6.45% in experiment [2]. The viability increase in experiment [3] was -6.91%. The viability in experiment [4] is 75.4%; in experiment [5] it was 71.8%. For the same compound, in experiment [6], the inhibition was 0.315%. Further, the RAM network inhibition in experiment [7] is 1.65%.
With `CCN(CC)c1ccc(/C=N/n2c(C)cc(C)cc2=O)cc1`, the growth inhibition in experiment [1] was 0.085%; in experiment [2], 7.67%. For the same compound, the viability increase in experiment [3] is -0.57%. Also, the results for the viability in experiment [4] and in experiment [5] were 105% and 93%, respectively. In addition, in experiment [6], the inhibition is 0.145%. Also, in experiment [7], the RAM network inhibition was 1.36%.
As for `COc1ccc(Cl)cc1C(=O)Nc1cc(=O)n(C)c(=O)n1C`, the values for the growth inhibition in experiment [1] and in experiment [2] were -16.1% and -29.6%, respectively. For the same compound, the viability increase in experiment [3] was -1.06%. For the same compound, the viability in experiment [4] is 102%; in experiment [5], 99.1%. In addition, the inhibition in experiment [6] is 1.71%. In addition, the RAM network inhibition in experiment [7] was 2.2%.
`COC(=O)c1cnn2c(C)c(Cc3cccc(F)c3)c(C)nc12`: the growth inhibition in experiment [1] is -5.12%; in experiment [2], -16%. Besides, the viability increase in experiment [3] is -5.7%. The figures for the viability in experiment [4] and in experiment [5] were 92.3% and 80.9%, respectively. In addition, the inhibition in experiment [6] is 1.53%. The RAM network inhibition in experiment [7] was 2.9%.
Consider `Cn1c(N)c(C(=O)COC(=O)Cc2ccsc2)c(=O)n(C)c1=O`, for which the results for the growth inhibition in experiment [1] and in experiment [2] were -10.1% and -0.56%, respectively. Further, the viability increase in experiment [3] is -0.79%. In addition, the viability in experiment [4] is 93.6%; in experiment [5] it was 97.7%. The inhibition in experiment [6] is 0.31%. The RAM network inhibition in experiment [7] is -0.32%.
For `O=C(CCCOc1ccccc1)NCC1CCCO1` (stereo unspecified), the growth inhibition in experiment [1] was -3.87%; in experiment [2], -6.75%. Also, the viability increase in experiment [3] is -2.68%. In addition, the viability in experiment [4] was 96.5%; in experiment [5], 91.5%. Also, the inhibition in experiment [6] was 4.06%. In experiment [7], the RAM network inhibition is 0.83%.
Regarding `CCc1ccc(Nc2cc(C)nc3nc(C)nn23)cc1`, the growth inhibition in experiment [1] was -16.8%; in experiment [2], -7.12%. The viability increase in experiment [3] was -4.04%. The viability in experiment [4] was 96.8%; in experiment [5], 96%. Further, the inhibition in experiment [6] is 1.99%. In experiment [7], the RAM network inhibition was 4.01%.
As for `O=C1CC(N2CCN(C/C=C/c3ccccc3)CC2)C(=O)N1CCc1ccccc1` (stereo unspecified), the figures for the growth inhibition in experiment [1] and in experiment [2] were -12.7% and -9.45%, respectively. The viability increase in experiment [3] is -0.11%. For the same compound, the viability in experiment [4] was 72.8%; in experiment [5], 77.6%. In experiment [6], the inhibition is 1.02%. Moreover, the RAM network inhibition in experiment [7] was 7.71%.
As for `CCOC(=O)Cc1csc(SCn2nnc3ccccc3c2=O)n1`, the growth inhibition was -8.4% in experiment [1] and -9.13% in experiment [2]. Also, the viability increase in experiment [3] is 0.7%. Moreover, the viability in experiment [4] and in experiment [5] was 94.8% in each case. Moreover, the inhibition in experiment [6] is 2.31%. The RAM network inhibition in experiment [7] was 1.31%.
As for `O=C(NCc1ccco1)C1CCN(c2nnc(-n3cccc3)s2)CC1`, the growth inhibition in experiment [1] was 3.71%; in experiment [2], -3.18%. Further, in experiment [3], the viability increase was -3.76%. Besides, the viability is 97.2% in experiment [4] and 95.8% in experiment [5]. Also, the inhibition in experiment [6] was 0.985%. The RAM network inhibition in experiment [7] is 5.26%.
As to `COc1ccc(NC(=O)N(CCCN2CCOCC2)Cc2cccnc2)c(OC)c1`, the growth inhibition is -7.71% in experiment [1] and -3.92% in experiment [2]. In addition, the viability increase in experiment [3] is -1.79%. Further, the viability in experiment [4] was 100%; in experiment [5], 103%. Besides, the inhibition in experiment [6] was 1.03%. In experiment [7], the RAM network inhibition is 1.81%.
For the compound `O=C(NCCO)c1ccc2[nH]c3c(c2c1)CCCC3`, the growth inhibition in experiment [1] was -12.1%; in experiment [2], -18.9%. The viability increase in experiment [3] is -0.28%. The viability in experiment [4] was 98.9%; in experiment [5], 96.1%. Further, the inhibition in experiment [6] was 1.46%. The RAM network inhibition in experiment [7] was 4.19%.

Source of the values: PubChem BioAssay.
